Screening data as filed in PubChem BioAssay.
The list is not random: actives were taken first. Their share in the collection is about 4.2%.
TAAR1 agonist – agonists of human TAAR1; Q96RJ0; CHO RD-HGA16 TAAR1, Fluo-8 calcium fluorescence; vehicle wells 0%, saturating PEA agonist 100%; activation, % at 3 µM; 360,000 compounds, 0.99% hits;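 active means activation above the mean activation of all test compounds in the run plus 3 SD, cut at about 38% in these data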
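System: CHO-derived RD-HGA16 cells with stable Gα16 and human TAAR1. Times: 17-24 h plating, Fluo-8 75 min 37 °C, 30 min RT. Measured by: calcium-sensitive Fluo-8 signal, excitation 470-495, emission 515-575 nm. Read-out basis: % activation relative to PEA EC100 response. Control set: DMSO and PEA EC100. Repeats: no replicates (n 1).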
GalR3 antagonist – blocks the human galanin receptor 3. 360,000 compounds, 0.44% hits. inhibition, % at 3 µM. HEK293 GalR3-CNG cAMP membrane potential fluorescence; galR3 body fused to GalR1 C-terminus. AID 651719. O60755;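 active means inhibition above the screen-wide average plus 3 SD, cut at about 13% in these data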;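 further: forskolin and galanin both at EC90 stimulate the cells; cAMP rise reported by CNG channel membrane potential dye signal; 0% = forskolin plus galanin with DMSO and 100% = forskolin alone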
TAAR1 antagonist – antagonists of human TAAR1; Q96RJ0; CHO RD-HGA16 TAAR1, Fluo-8 calcium fluorescence, antagonist; inhibition, % at 3 µM; 360,000 compounds, 1.5% hits; AID 624466;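 active means inhibition above a per-plate cutoff, the mean inhibition of test compounds on that plate plus 3 SD, cut at about 49% in these data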;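 further: 0% = DMSO plus EC80 beta-PEA response and 100% = DMSO alone without agonist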
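Material: RD-HGA16 CHO cells with stable hTAAR1 and Gα16; Dosing: single nominal final test compound concentration of 3 µM; Schedule: seeding 17-24 h prior, 75-min 37 °C, 30-min RT dye loading; Detection: kinetic Fluo-8 calcium fluorescence measurement; Measure: % inhibition from peak post-agonist over basal fluorescence ratio; Benchmarks: vehicle and agonist controls.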
OX1R antag-1 – OX1R (human) antagonism; O43613; OX1R-expressing cells, FRET antagonist read-out; inhibition, % at 6.6 µM; 330,000 compounds, 1.8% hits; AID 485270; in the data active means inhibition mostly above about 38%, no sharp cut-off; inactive means mostly below about 40%;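 further: 0% = agonist challenge alone and 100% = reference antagonist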
Target sequence (O43613 whole entry, looked up): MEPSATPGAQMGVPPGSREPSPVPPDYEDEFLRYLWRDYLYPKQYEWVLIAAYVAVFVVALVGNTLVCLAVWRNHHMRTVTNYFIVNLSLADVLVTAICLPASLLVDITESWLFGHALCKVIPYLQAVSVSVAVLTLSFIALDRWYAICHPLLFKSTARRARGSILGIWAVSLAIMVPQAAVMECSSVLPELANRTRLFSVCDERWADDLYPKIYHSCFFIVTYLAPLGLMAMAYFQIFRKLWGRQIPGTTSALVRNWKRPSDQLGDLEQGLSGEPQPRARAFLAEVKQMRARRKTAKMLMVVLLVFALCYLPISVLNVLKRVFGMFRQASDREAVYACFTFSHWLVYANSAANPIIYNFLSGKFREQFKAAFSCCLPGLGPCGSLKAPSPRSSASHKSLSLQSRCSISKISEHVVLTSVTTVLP
OX1R antag-2 – antagonists of human orexin 1 receptor. O43613. CHO/OX1R cells, Fluo-8 calcium fluorescence, orexin A. inhibition, % at 5 µM. 330,000 compounds, 0.43% hits. AID 434989;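 active means inhibition above its plate's threshold, mean inhibition of all tested compounds on the plate plus 3 SD, cut at about 37% in these data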;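 further: 0% = orexin A challenge wells and 100% = SB-334867-A antagonist wells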
CHO parental Ca – counter-screen for OX1R antagonists: effect in parental CHO cells; parental CHO-K1, ATP-induced calcium, Fluo-8 fluorescence; inhibition, % at 5.6 µM; 330,000 compounds, 0.63% hits; AID 463079;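 active means inhibition above that plate's mean sample inhibition plus 3 SD, cut at about 26% in these data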;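 further: 0% = ATP-challenged DMSO wells and 100% = DMSO wells without ATP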
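Test system: untransfected parental CHO cell line. Compound: one dose, 5.6 µM nominal. Detection: intracellular calcium via Fluo-8 no-wash fluorescent dye. Measure: % inhibition. Benchmarks: ATP-challenged DMSO wells low, unchallenged DMSO wells high.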
TAAR1 nonsel count – nonselective antagonist in TAAR1 antagonist counter-screen; shares compounds with TAAR1 antagonist; counterscreen cell line, calcium fluorescence, antagonist mode; inhibition, % at 3 µM; 2,400 compounds, 77% hits; in the data active means inhibition above about 22%;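 further: CHO-Ga16 host cells stimulated with ATP at an EC80 level; 0% = agonist EC80 plus vehicle and 100% = vehicle without agonist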
TAAR1 antag conf – confirmation of human TAAR1 antagonists. shares compounds with TAAR1 antagonist. TAAR1-expressing cells, fluorescence antagonist read-out. inhibition, % at 3 µM. 2,400 compounds, 40% hits; in the data active means inhibition above about 49%;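 further: CHO-Ga16 host cells challenged with agonist PEA near its EC80; 0% = agonist at EC80 plus vehicle and 100% = vehicle with no agonist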
Ga16 nonsel ag – nonselective Ga16 agonism, counter-screen; shares compounds with TAAR1 antagonist; 2,400 compounds, 18% hits; Ga16-expressing cells, calcium fluorescence, agonist counterscreen; activation, % at 3 µM; in the data active means activation above about 12%;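 further: 0% = vehicle wells and 100% = saturating stimulus response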
TAAR1 ag count – counter-screen for human TAAR1 antagonists: TAAR1 agonists. hTAAR1 cell line, fluorescence activation, agonist mode. 2,400 compounds, 2% hits. shares compounds with TAAR1 antagonist. activation, % at 3 µM. AID 651955; in the data active means activation above about 37%;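 further: CHO cells stably expressing TAAR1 with calcium dye readout; 0% = DMSO vehicle and 100% = full agonist response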
* hit, by the source's call; x = not tested or not shown.

SMILES	TAAR1 agonist	GalR3 antagonist	TAAR1 antagonist	OX1R antag-1	OX1R antag-2	CHO parental Ca	TAAR1 nonsel count	TAAR1 antag conf	Ga16 nonsel ag	TAAR1 ag count
O=C(N=Nc1c(O)n(Cc2ccccc2)c2ccccc12)c1ccc(O)cc1	3	-1	51*	10	-10	-24	21	32	3	-3
CCOCCCNC(=O)c1ccc(N2CCCC2)c(NS(=O)(=O)c2ccc(C)cc2)c1	-1	-13	-7	7	-29	-14	x	x	x	x
O=C(CSc1nnc(SCc2ccccc2)s1)N/N=C/c1c[nH]c2ccccc12	5	2	0	x	x	x	x	x	x	x
Fc1ccc(-n2cc(-c3ccccc3)c3c(N4CCOCC4)ncnc32)cc1	8	-4	67*	8	-46	-19	15	36	7	17
COc1cc(OC)cc(C(=O)Nc2cccc3c2CCCC3)c1	28	-9	-1	3	6	8	x	x	x	x
O=C(NCc1ccc(F)cc1)c1cccc2c1C(=O)c1ccc(N3CCOCC3)cc1S2(=O)=O	36	0	55*	6	-17	-18	27*	45	9	7
Cc1c(Cl)cccc1NC(=S)N1CCN(C(=O)c2ccco2)CC1	6	-4	-13	9	-14	-22	x	x	x	x
Cc1nc2ccccc2c2oc(C(=O)N3CCc4ccccc4C3)cc12	3	-1	58*	35*	-12	-11	26*	49*	15*	18
O=C(NCCc1ccc(Cl)cc1)c1ccc(CS(=O)Cc2ccccc2Cl)o1 (stereo not drawn)	9	2	60*	8	-30	-24	29*	40	9	8
COc1ccc(C(=O)Nc2cccc(/C=C/c3nc4ccccc4c(=O)[nH]3)c2)cc1	13	-3	55*	24	-23	-13	16	38	7	4
CC1(c2nnc(-c3ccc(Cl)cc3)o2)CC(c2c(Cl)cccc2Cl)=NO1 (stereo not drawn)	15	0	56*	28	-22	-40	23*	32	7	8
COc1cccc(/C=N/NC(=O)c2cc(C34CC5CC(CC(C5)C3)C4)[nH]n2)c1	9	-2	57*	29	-11	-14	23*	36	8	18
C[C@@H]1ON(C)[C@H]2C[C@H]3c4[nH]c5cccc(-c6ccc7c(c6)OCO7)c5c4CCN3C(=O)[C@@H]12	9	-9	56*	x	x	x	23*	40	7	10
CCC(C)n1c(NC(=O)c2ccccc2)c(C#N)c2nc3ccccc3nc21 (stereo not drawn)	14	0	54*	33	-4	-12	28*	21	5	0
O=C(Nc1ccc(Oc2ccc(NC(=O)c3ccco3)c(NC(=O)c3ccco3)c2)cc1)c1ccco1	11	-1	62*	9	-9	-13	29*	56*	5	5
C[C@@H]1ON(C)[C@H]2C[C@H]3c4[nH]c5c(-c6ccccc6)cccc5c4CCN3C(=O)[C@@H]12	7	-8	28	x	x	x	x	x	x	x
O=C1NC(=Nc2ccccc2)S/C1=C\c1ccccc1	0	-8	3	13	-16	-4	x	x	x	x
CC(=O)OCC1OC(n2cc(F)c(=O)[nH]c2=O)C(OC(C)=O)C1OC(C)=O (stereo not drawn)	2	-1	-28	1	2	-9	x	x	x	x
COc1cc(NS(=O)(=O)c2ccc(NS(=O)(=O)c3ccc(C)cc3)cc2)nc(OC)n1	4	-8	6	20	-1	4	x	x	x	x
COc1cc(C)c(C(=O)Oc2cc(C)c(C(=O)O)c(O)c2C)c(O)c1C	-3	4	80*	10	-12	-4	48*	53*	0	-3
